ChEMBL document CHEMBL1268999, “Triazolyl tryptoline derivatives as β-secretase inhibitors” (Bioorg Med Chem Lett, 2010)

Assays:
[1] = Solubility of the compound; type: physicochemical
Procedure, shortened: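 Aqueous solubility reported as a categorical level on a 0–3 scale, where 0 = extremely low and 3 = good.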

Hepatocyte = test: Toxicity in hepatocytes; type: cell-based
Rattus norvegicus = test: Toxicity in po dosed rat; type: organism-based; details: in vivo
Cytochrome P450 2D6 = Cytochrome P450 2D6 (Homo sapiens, UniProt P10635); test: Inhibition of CYP2D6; type: ADME
Cytochrome P450 2D6, sequence (P10635 whole entry): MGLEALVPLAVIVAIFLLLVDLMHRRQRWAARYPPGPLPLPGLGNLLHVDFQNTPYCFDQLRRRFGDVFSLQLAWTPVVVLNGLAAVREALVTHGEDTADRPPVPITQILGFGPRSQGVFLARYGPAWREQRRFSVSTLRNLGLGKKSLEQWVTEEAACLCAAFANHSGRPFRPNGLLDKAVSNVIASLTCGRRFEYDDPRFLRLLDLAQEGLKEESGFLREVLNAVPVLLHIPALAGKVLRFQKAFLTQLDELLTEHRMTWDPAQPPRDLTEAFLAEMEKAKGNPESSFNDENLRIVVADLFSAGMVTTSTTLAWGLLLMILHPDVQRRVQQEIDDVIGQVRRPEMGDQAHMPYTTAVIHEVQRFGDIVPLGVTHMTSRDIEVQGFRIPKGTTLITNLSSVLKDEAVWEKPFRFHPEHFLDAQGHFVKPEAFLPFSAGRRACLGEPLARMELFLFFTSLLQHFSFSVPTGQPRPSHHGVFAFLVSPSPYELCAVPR
Procedure, shortened: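 CYP2D6 inhibition reported as a categorical score, where 0 = non-inhibitor.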

[2] = Protein binding in plasma; type: ADME, cell-free; details: read-out: PPB
Procedure, shortened: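 Plasma protein binding reported as a categorical level: 1 = binding >90%; 2 = binding >95%.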

Beta-secretase 1 [3] = target: T1, Beta-secretase 1 (Homo sapiens, UniProt P56817); test: Inhibition of human BACE1 at 5 uM
T1 sequence (P56817 whole entry): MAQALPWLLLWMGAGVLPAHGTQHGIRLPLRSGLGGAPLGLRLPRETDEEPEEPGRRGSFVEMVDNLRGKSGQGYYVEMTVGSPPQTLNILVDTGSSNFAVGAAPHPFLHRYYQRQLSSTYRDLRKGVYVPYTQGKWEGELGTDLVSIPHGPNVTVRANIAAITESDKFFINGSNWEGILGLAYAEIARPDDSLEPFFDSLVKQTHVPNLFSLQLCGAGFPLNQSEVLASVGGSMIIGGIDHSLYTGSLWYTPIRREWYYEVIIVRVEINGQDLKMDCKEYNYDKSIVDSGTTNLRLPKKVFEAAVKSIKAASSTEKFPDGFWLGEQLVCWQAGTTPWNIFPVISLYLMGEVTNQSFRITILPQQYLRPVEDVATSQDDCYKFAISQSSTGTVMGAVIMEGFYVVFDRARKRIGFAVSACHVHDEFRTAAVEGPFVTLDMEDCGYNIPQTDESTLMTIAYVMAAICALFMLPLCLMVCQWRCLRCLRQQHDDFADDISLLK
Procedure, shortened: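 Recombinant human BACE1 enzymatic assay with a FRET substrate (fluorescence resonance energy transfer read-out). Candidates were crude Cu(I)-catalysed azide–alkyne products made in microtiter plates with more than 80% conversion by LC–MS. They were diluted in 50 mM sodium acetate (pH 4.5) to 25 mM stocks, based on azide input.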

Cathepsin D = Cathepsin D (Homo sapiens, UniProt P07339); test: Inhibition of human recombinant Cathepsin D by FRET assay
Cathepsin D, sequence (P07339 65-162 limits assumed): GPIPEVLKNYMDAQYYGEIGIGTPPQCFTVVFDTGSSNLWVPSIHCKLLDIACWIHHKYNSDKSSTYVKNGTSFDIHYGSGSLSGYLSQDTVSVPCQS
Cathepsin D, sequence (P07339 169-412 limits assumed): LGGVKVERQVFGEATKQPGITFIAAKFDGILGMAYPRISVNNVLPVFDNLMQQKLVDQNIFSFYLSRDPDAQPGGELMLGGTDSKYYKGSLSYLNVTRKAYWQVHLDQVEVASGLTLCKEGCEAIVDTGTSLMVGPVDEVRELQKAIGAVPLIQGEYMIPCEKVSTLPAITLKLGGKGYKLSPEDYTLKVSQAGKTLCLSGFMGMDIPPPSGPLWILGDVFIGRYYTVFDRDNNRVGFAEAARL

Beta-secretase 1 [4] = target: T1, Beta-secretase 1; test: Inhibition of human recombinant BACE1 by FRET assay
Procedure, shortened: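 Recombinant human BACE1 assayed by fluorescence resonance energy transfer (FRET) cleavage of a FRET substrate. They were diluted in 50 mM sodium acetate (pH 4.5) to 25 mM stocks, based on azide input. A purified resynthesised compound was also tested.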

Structure (SMILES)	inhibition (Beta-secretase 1 [3])	further results
CC[C@H]1CN2CCc3c([nH]c4ccccc34)[C@H]2C[C@@H]1C[C@@H]1NCCc2c1[nH]c1ccccc21		solubility [1]: Insoluble; Activity (Hepatocyte): Toxic; LD50 (Rattus norvegicus): 235.5 µg/g; inhibition (INH) (Cytochrome P450 2D6): Not Active; fraction unbound [2]: < 0.05
OC(c1ccccc1)c1cn(C[C@@H]2Cc3c([nH]c4ccccc34)CN2)nn1 (some centres undefined)	< 50%	
c1ccc2c3c([nH]c2c1)CN[C@H](Cn1cc(Cn2ccnc2)nn1)C3	< 50%	
CC(=O)CC(=O)NCc1cn(C[C@@H]2Cc3c([nH]c4ccccc34)CN2)nn1	< 50%	
N#CCCc1cn(C[C@@H]2Cc3c([nH]c4ccccc34)CN2)nn1	< 50%	
Cc1nnc(SCc2cn(C[C@@H]3Cc4c([nH]c5ccccc45)CN3)nn2)s1	< 50%	
CCOC(OCC)c1cn(C[C@@H]2Cc3c([nH]c4ccccc34)CN2)nn1	< 50%	
CC(=O)c1ccc(-c2cn(C[C@@H]3Cc4c([nH]c5ccccc45)CN3)nn2)cc1	< 50%	
Cc1ccc(-c2cn(C[C@@H]3Cc4c([nH]c5ccccc45)CN3)nn2)cc1	< 50%	
c1ccc(SCc2cn(C[C@@H]3Cc4c([nH]c5ccccc45)CN3)nn2)cc1	< 50%	
Nc1cccc(-c2cn(C[C@@H]3Cc4c([nH]c5ccccc45)CN3)nn2)c1	< 50%	
c1ccc(-c2ccc(-c3cn(C[C@@H]4Cc5c([nH]c6ccccc56)CN4)nn3)cc2)cc1	< 50%	
Fc1cc(F)cc(-c2cn(C[C@@H]3Cc4c([nH]c5ccccc45)CN3)nn2)c1	< 50%	
COc1ccc2cc(-c3cn(C[C@@H]4Cc5c([nH]c6ccccc56)CN4)nn3)ccc2c1	> 50%	IC50 (Cathepsin D): > 100000 nM; IC50 (Beta-secretase 1 [4]): 1490 nM
c1ccc2c(-c3cn(C[C@@H]4Cc5c([nH]c6ccccc56)CN4)nn3)cccc2c1	< 50%	
CCCC(O)c1cn(C[C@@H]2Cc3c([nH]c4ccccc34)CN2)nn1 (some centres undefined)	< 50%	
c1ccc2c3c([nH]c2c1)CNCC3 [TRYPTOLINE]		solubility [1]: Soluble; Activity (Hepatocyte): Non-toxic; LD50 (Rattus norvegicus): 701500 µg/g; inhibition (INH) (Cytochrome P450 2D6): Not Active; fraction unbound [2]: < 0.1
OC/C=C/c1cn(C[C@@H]2Cc3c([nH]c4ccccc34)CN2)nn1	< 50%	
c1ccc2c3c([nH]c2c1)CN[C@H](Cn1cc(-c2ccsc2)nn1)C3	< 50%	
OC1(c2cn(C[C@@H]3Cc4c([nH]c5ccccc45)CN3)nn2)CCCC1	< 50%	
c1ccc2c3c([nH]c2c1)CN[C@H](Cn1cc(COC2CCCCO2)nn1)C3 (some centres undefined)	< 50%	
CC(O)c1cn(C[C@@H]2Cc3c([nH]c4ccccc34)CN2)nn1 (some centres undefined)	< 50%	
c1ccc2c3c([nH]c2c1)CN[C@H](Cn1cc(COC[C@H]2CO2)nn1)C3	< 50%	
OC1(c2cn(C[C@@H]3Cc4c([nH]c5ccccc45)CN3)nn2)c2ccccc2-c2ccccc21	< 50%	
